Source: PubChem (several laboratories)
Compounds with a hit are over-represented: about 2.2% of the library has one in this group of screens.
Ins promoter up: insulin promoter activators in MIN6 cells, imaging, high-content screening, mouse beta cells. z-score at 5 µM. actives 0.3% (n = 190,000). AID 1625, 2009. MIN6 insulin promoter-GFP reporter; hits give high values;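 active means z-score above 3 at 5 µM with at least 500 cells counted in the well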
Insulin prom inh: inhibitors of insulin promoter-driven GFP, primary screen, imaging, TRM-6 cells (human fetal islet line), eGFP reporter, cell count. reporter expression induced with tamoxifen. actives 0.9% (n = 130,000). inhibition, % at 2 µM;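 active means inhibition above the mean plus 3 SD, with well images judged a real hit on visual review, cut at about 60% in these data, passing the limit was not always enough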
Wee1 degr inh: Wee1 degradation inhibitors, primary screen, cell-based, HeLa, Wee1K328M-luciferase, luminescence; actives 1.2% (n = 220,000); HeLa Luc-Wee1K328M stability; 100% = proteasome inhibitor MG132 effect; reporter increase, % at 5 µM; AID 1321, 2008;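 active means activation above the mean of all tested compounds plus 3 SD, set per screening run, cut at about 8.8% in these data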;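 further: cells exposed to compound for 20 h before luminescence read; 0% = DMSO alone and 100% = MG132 at 30 µM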
Mdm2 ligase inh: MDM2-luciferase reporter signal enhancers, primary screen, MDM2 E3 ligase inhibitor project, cell-based, luminescence, 1536-well; E3 ubiquitin-protein ligase Mdm2 (Homo sapiens), Q00987; cell-based MDM2 ubiquitination luciferase reporter, 2 h; 0 = plate control, 100 = twice control, blank-subtracted; signal enhancement, % at 5 µM; actives 0.11% (n = 210,000);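 active means signal enhancement of 30% or more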;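 further: luminescence tracks abundance of the self-degrading MDM2-luciferase fusion protein; higher signal means inhibition of MDM2 E3 ligase activity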
Target sequence (Q00987 whole entry, looked up, the tested form may be a part): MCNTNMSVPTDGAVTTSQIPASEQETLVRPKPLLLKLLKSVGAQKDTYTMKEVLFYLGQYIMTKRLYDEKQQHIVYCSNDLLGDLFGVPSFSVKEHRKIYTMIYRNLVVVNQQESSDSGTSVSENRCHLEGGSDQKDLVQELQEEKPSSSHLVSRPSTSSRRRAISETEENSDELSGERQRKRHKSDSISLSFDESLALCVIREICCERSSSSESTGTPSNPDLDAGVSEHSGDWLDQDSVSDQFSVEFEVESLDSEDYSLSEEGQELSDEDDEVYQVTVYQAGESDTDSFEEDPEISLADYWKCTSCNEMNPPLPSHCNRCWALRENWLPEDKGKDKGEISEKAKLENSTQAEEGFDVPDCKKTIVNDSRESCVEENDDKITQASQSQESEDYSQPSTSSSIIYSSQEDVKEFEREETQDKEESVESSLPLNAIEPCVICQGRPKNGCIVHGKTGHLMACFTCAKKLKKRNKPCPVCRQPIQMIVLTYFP
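Test system: mammalian cells stably expressing self-ubiquitinating, self-degrading MDM2 E3–luciferase fusion; Amount: 2000 cells in each well; Medium: DMEM; Schedule: 4 h settle plus 2 h compound, 37 °C; Technique: SteadyLite luciferase luminescence after 15 min room-temperature reagent incubation; Benchmarks: plate control and blank wells.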
Hsp70 activator: Hsp70 transcriptional activators, primary screen, cell-based, HeLa, Hsp70 promoter luciferase, luminescence, 10 µM | AID 1203, 2008 | HeLa Hsp70 promoter luciferase reporter; scaled: vehicle 0, proteasome-inhibitor control 100% | activation, % at 10 µM | actives 0.04% (n = 200,000);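 active means activation above the mean across all tested compounds plus 3 SD, cutoff set per campaign, cut at about 5.5% in these data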;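 further: 100% = MG132 at 30 µM as the positive control and 0% = DMSO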
RBBP9 inhibitor: human RBBP9 inhibitors, primary screen, biochemical, fluorescence polarization, FP-Rh probe, HTS | Serine hydrolase RBBP9 (Homo sapiens), O75884 | recombinant RBBP9 | inhibition, % at 7.94 µM | actives 0.2% (n = 220,000) | AID 1515, 2009;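 active means inhibition above the campaign mean of all tested compounds plus 3 SD, cut at about 14% in these data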;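 further: plate controls were DMSO wells with RBBP9 for no effect and wells lacking RBBP9 protein for full effect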
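Controls: DMSO-treated enzyme wells and wells lacking RBBP9 | Material: RBBP9 protein | Technique: Fluorescence polarization | Replication: Single well per compound, no replicates | Buffer or medium: Tris-NaCl-Pluronic buffer, pH 8.0 | Timing: 30 min compound preincubation, 45 min probe labeling, 25 °C | Read-out basis: Percent inhibition from mP, scaled between DMSO and no-protein wells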
The depositor's hits bear a star; / = no result given.

SMILES	Ins promoter up	Insulin prom inh	Wee1 degr inh	Mdm2 ligase inh	Hsp70 activator	RBBP9 inhibitor
CC1(C)CC2CC(C)(CN2C(=O)COC(=O)CNC(=O)c2ccc(Cl)c(Cl)c2)C1 (stereo not given)	-0.03	/	10.6*	-0.3	-0.3	-3.8
c1ccc(-c2csc(-n3cnnn3)n2)cc1	3.13*	-29.0	0.7	-0.7	-0.1	-6.1
COc1ccc(-c2nc(N3CCC(C)CC3)[nH]c(=O)c2C#N)cc1	0.66	71.4*	2.5	-14.0	-0.2	4.4
Cc1ccccc1S(=O)(=O)N(CC(O)CN1C(=O)NC(C)(C)C1=O)c1ccccc1 (stereo not given)	0.18	/	3.3	11.4	/	-5.1
O=C1CC(N2CCN(C/C=C/c3ccccc3)CC2)C(=O)N1Cc1cccs1 (stereo not given)	0.11	-39.4	-0.5	-0.2	0.1	-7.5
COc1ccc(CNc2oc(-c3cccc4ccccc34)nc2P(=O)(OC)OC)cc1	2.54	/	9.8*	-13.1	-0.4	-1.6
CC(/C=N/NC(=O)c1ccncc1)=C\c1ccccc1	2.64	/	-0.2	-33.9	0.0	10.9
O=C(COc1ccccc1)Nc1ncccn1	-0.05	43.3	-0.1	34.5*	-0.5	-0.6
Cc1ccccc1NC(=O)COC(=O)c1cc(=O)c2ccccc2o1	-0.24	63.6	3.3	-4.4	-0.1	3.8
CCn1c(SCC(=O)c2c[nH]c3ccccc23)nc2cc(S(=O)(=O)N3CCOCC3)ccc21	3.09*	59.5	-0.1	-3.6	-0.3	-17.8
Cc1ccnc(N2C(=O)c3cccc4c([N+](=O)[O-])ccc(c34)C2=O)c1	3.14*	/	0.3	7.3	-0.1	-3.9
CC(=O)N1CCCN(Cc2cn(-c3cc(C)ccc3C)nc2-c2ccccc2)CC1	0.48	/	-0.6	6.5	-0.3	-5.1
CC1CCN(C2=NC(=O)/C(=C/c3cn(-c4ccccc4)nc3-c3cccc(S(=O)(=O)N(C)C)c3)S2)CC1	-0.19	/	-0.4	-16.4	0.1	-4.4
O=C(Cn1ncc(Cl)c(Cl)c1=O)NC1CCS(=O)(=O)C1 (stereo not given)	-0.12	/	9.5*	/	/	-2.3
CCOc1ccccc1-c1nc(-c2ccc(C)nc2OC)no1	0.48	/	9.5*	5.2	0.1	5.0
Cn1nc(C(F)(F)F)c(-c2ccc(F)cc2)c1NC(=O)c1cccnc1	-0.51	/	-1.4	-4.2	/	-2.2
COc1ccc(-c2ccc(SCc3ccccn3)nn2)cc1OC	/	14.3	8.6	-12.5	0.3	1.0
CCOC(=O)c1cnn(-c2cc(C)nc3c(-c4ccccc4)cnn23)c1N	3.62*	-16.7	10.8*	2.9	-0.1	-13.7
O=C(c1n[nH]c2ccccc12)N1CCN(c2ccc(F)cc2)CC1	-0.48	/	-0.1	-12.1	0.1	-4.1
CC(C)CN(CC(C)C)C(=O)COc1ccccc1C(N)=O	-0.18	-23.5	9.9*	2.0	-0.2	-9.4
Cc1cc2nc(/C=C/c3nc4cc(C)c(C)cc4[nH]3)[nH]c2cc1C	0.45	/	-1.9	-14.0	/	-3.8
Cc1cc([N+](=O)[O-])nn1CCC(=O)Nc1nccs1	/	26.7	-4.5	1.4	-0.1	-6.3
CCOC(=O)NC1=NCC(C)S1 (stereo not given)	-0.28	/	-1.8	-19.5	/	-5.5
c1ccc(OCCOCCSc2ncccn2)cc1	-0.16	80.8*	-1.7	-15.4	-0.2	-9.4
CN(C)c1ccc(/C=C/c2ccc3ccccc3n2)cc1	7.29*	/	-4.7	-87.4	/	-13.8
SMILES	Ins promoter up	Insulin prom inh	Wee1 degr inh	Mdm2 ligase inh	Hsp70 activator	RBBP9 inhibitor
Cc1cc(C)cc(-n2c(C)cc(/C=N/NC(=O)CN(c3c(C)cccc3C)S(C)(=O)=O)c2C)c1	-0.46	-11.4	0.7	-7.7	0.6	-3.6
CCOc1ccccc1-c1c2cc(O)c(=O)cc-2oc2cc(O)c(O)cc12	8.08*	/	1.6	-12.6	-0.3	-1.0
Cc1ccc(Nc2nc(Cl)c(C=O)s2)cc1Cl	/	/	-0.5	-9.0	0.2	-2.1
CC1=C(C(=O)NC(C)CCc2ccccc2)C2(CCC(C)CC2)OC1=O (stereo not given)	-0.04	-6.7	-0.3	36.2*	-0.3	1.6
COc1cc(/C=N/Nc2cc(C)nc(NS(=O)(=O)c3ccc(C)cc3)n2)ccc1O	-0.19	/	1.7	-9.1	-0.5	-7.9
O=c1c2[nH]c3ccc(Br)cc3c2ncn1CCCn1ccnc1	0.05	78.8*	2.2	-23.1	0.9	-7.5
